Bioassay records: PubChem, several laboratories
MsrA act = activates bovine MsrA enzyme; purified bovine MsrA, absorbance read-out; activation, % at 10.6 µM; 360,000 tested, 0.3% active; in the data active = activation above about 7.5%;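 also: 0% = vehicle and 100% = reference activator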
ASAP1 inh = blocks human ASAP1-stimulated Arf1 GTP hydrolysis | Q9ULH1 | AID 624377 | GDP FP detection | 360,000 tested, 0.19% active | inhibition, % at 16.5 µM; in the data active = inhibition above about 25%;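 also: 0% = vehicle with enzyme and substrate and 100% = no enzyme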
Target sequence (Q9ULH1 325-724 limits assumed): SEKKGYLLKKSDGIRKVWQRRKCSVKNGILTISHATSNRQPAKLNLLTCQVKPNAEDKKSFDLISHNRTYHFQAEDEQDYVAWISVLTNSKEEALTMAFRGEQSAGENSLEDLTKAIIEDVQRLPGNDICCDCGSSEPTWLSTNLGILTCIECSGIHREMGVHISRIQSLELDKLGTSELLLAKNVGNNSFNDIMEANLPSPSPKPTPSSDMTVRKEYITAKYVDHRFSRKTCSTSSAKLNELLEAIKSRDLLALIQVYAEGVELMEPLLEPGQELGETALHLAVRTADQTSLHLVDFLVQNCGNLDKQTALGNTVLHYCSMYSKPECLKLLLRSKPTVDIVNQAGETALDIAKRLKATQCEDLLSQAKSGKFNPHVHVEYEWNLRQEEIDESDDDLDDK
ARFGAP1 inh = inhibits rat ARF GTPase activating protein 1; Q62848; Arfgap1-stimulated ARF1 GTP hydrolysis, GDP FP detection; inhibition, % at 16.5 µM; 360,000 tested, 0.26% active; AID 651572;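 active = inhibition above a per-plate limit, mean inhibition of low control wells plus 3 SD, cut at about 25% in these data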;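 also: 0% = DMSO wells with enzyme and 100% = wells lacking Arfgap1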
Target sequence (Q62848 1-136 limits assumed): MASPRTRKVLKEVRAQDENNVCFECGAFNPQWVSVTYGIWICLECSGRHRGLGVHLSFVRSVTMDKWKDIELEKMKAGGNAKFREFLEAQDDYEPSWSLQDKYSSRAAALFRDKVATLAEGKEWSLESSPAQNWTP
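Assay system: Rat Arfgap1 GAP domain (His6, aa 1-136), purified enzyme | Buffer or medium: HEPES 25 mM pH 7.5, NaCl 150 mM, MgCl2, DTT | Schedule: GTP hydrolysis reaction 2 h at 25 °C | Signal: FP of antibody-bound GDP Alexa 633 tracer, ex 620/em 688 nm | Measure: Percent inhibition of Arfgap1-stimulated GTP hydrolysis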
HGIII-sPLA2 inh = Blocks human group III sPLA2 activity. 370,000 tested, 0.56% active. QFRET BODIPY PC-A2 liposome hydrolysis, fluorescence. inhibition, % at 12.2 µM. Q9NZ20;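 active = inhibition above mean plus 3 SD of compounds lying within the high and low control bounds, cut at about 19% in these data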;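 also: 0% = median of test compound wells and 100% = no enzyme DMSO wells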
MsrA inh = inhibitors of bovine MsrA; 360,000 tested, 0.75% active; AID 651718; purified bovine MsrA, absorbance read-out; inhibition, % at 15.5 µM; in the data active = inhibition above about 4.5%;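 also: 0% = vehicle wells with enzyme and 100% = reference inhibitor wells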
Rev-erbA mod = Rev-erb alpha (human) modulation; Rev-erbα–FITC-DNA binding, fluorescence polarization, 90 min; P20393; AID 1259318; activity, % at 10 µM; 370,000 tested, 0.79% active;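 active = activity above about 14%, limit read from the data; passing the limit was not always enough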;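 also: 0% = DMSO wells with 35 nM protein and 100% = DMSO wells with 750 nM protein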
Rev-erbA confirm = Rev-erb alpha (human) modulation, hit confirmation; shares compounds with Rev-erbA mod; Rev-erb alpha FITC-DNA binding, fluorescence polarization, 90 min; activation, % at 25 µM; 3,000 tested, 61% active; AID 1259319;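 active = activation at or above a set limit, or at least 3 SD above the negative control mean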;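 also: 0% = 35 nM protein with DMSO and 100% = 750 nM protein high control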
RORg counter = RORgamma DNA-binding activity, dose-response counter-screen | shares compounds with Rev-erbA mod | purified RORgamma protein-FITC-DNA binding, fluorescence polarization | IC50, µM | 910 tested, 8% active;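 active = Compounds whose fitted half-maximal concentration for disrupting protein-DNA binding is below 10 micromolar; the record names Rev-erb in its text, so the target is in doubt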
Active calls of the source: *. Compounds with a hit are over-represented: about 2.7% of the library has one in this group of screens.

For COc1ccc(NC(=O)c2cc(-c3cc(OC)c(OC)c(OC)c3)nc3ccccc23)cc1OC the results were MsrA act -1, ASAP1 inh -6, ARFGAP1 inh 12, HGIII-sPLA2 inh -14, MsrA inh 2 and Rev-erbA mod -1.
Screening COc1ccccc1NC(=O)c1sc(NC(=O)c2ccco2)c(C#N)c1C returned MsrA act -4, ASAP1 inh 4, ARFGAP1 inh 9, HGIII-sPLA2 inh 9, MsrA inh 1, Rev-erbA mod 104*, Rev-erbA confirm 47* and RORg counter >40.
Screening Cc1ccc(S(=O)(=O)N2C[C@H]3C(=O)C[C@@H](c4cccc(Cl)c4)N(S(=O)(=O)c4ccc(C)cc4)[C@H]3C[C@H]2c2ccc(Cl)cc2)cc1 returned MsrA act -1, ASAP1 inh 10, ARFGAP1 inh 1, HGIII-sPLA2 inh 1, MsrA inh 0 and Rev-erbA mod 6.
`CCOC(=O)c1c(NC(=O)C2CCCN(S(=O)(=O)c3ccccc3)C2)sc2c1CCCC2` (stereo not drawn) gave MsrA act 0, ASAP1 inh 2, ARFGAP1 inh -10, HGIII-sPLA2 inh 8, MsrA inh 1, Rev-erbA mod 24*, Rev-erbA confirm 103* and RORg counter >40.
`CCCC(=O)Nc1ccc2c(c1)C(=O)N(C)C[C@@H](OC)[C@H](C)CN(Cc1ccc(-c3ccccn3)cc1)[C@@H](C)CO2` gave ASAP1 inh 1, ARFGAP1 inh 2, HGIII-sPLA2 inh -2, MsrA inh 0 and Rev-erbA mod -5.
Screening CCC1CCc2c(sc(NC(=O)c3cccnc3)c2C(N)=O)C1 (stereo not drawn) returned MsrA act -2, ASAP1 inh -11, ARFGAP1 inh 7, HGIII-sPLA2 inh 10, MsrA inh 0, Rev-erbA mod 27* and Rev-erbA confirm 6.
Screening O=c1c2ccccc2n(Cc2ccno2)n1[C@@H](Cc1ccccc1)Cn1cc(C2CCCC2)nn1 returned HGIII-sPLA2 inh 5 and Rev-erbA mod 6.
Screening CCc1ccccc1NC(=O)CSc1nc2c(c(-c3ccco3)c1C#N)CCCC2 returned MsrA act -10, ASAP1 inh 8, ARFGAP1 inh 3, HGIII-sPLA2 inh -2, MsrA inh 0, Rev-erbA mod 29* and Rev-erbA confirm 20*.
Cc1ccc(-c2nnc(N3CCCCC3)c3ccccc23)cc1 was read as MsrA act -4, ASAP1 inh 3, ARFGAP1 inh -2, HGIII-sPLA2 inh 10, MsrA inh 1 and Rev-erbA mod -1.
`c1ccc(-c2cnn3c(-c4ccccc4)c(-c4ccccc4)nc3n2)cc1` gave MsrA act -7, ASAP1 inh 0, ARFGAP1 inh 0, HGIII-sPLA2 inh 10, MsrA inh 1, Rev-erbA mod 123* and Rev-erbA confirm 8.
CCOC(=O)c1nn(-c2ccc(Cl)cc2)c2nc(CC)c(C#N)c(=O)n12 was read as MsrA act -10, ASAP1 inh 4, ARFGAP1 inh 1, HGIII-sPLA2 inh -1, MsrA inh 0, Rev-erbA mod 33* and Rev-erbA confirm 6.
`Clc1ccc(-c2cn(-c3nc4ccccc4s3)nn2)cc1` gave MsrA act -4, ASAP1 inh 1, ARFGAP1 inh 4, HGIII-sPLA2 inh 3, MsrA inh -1, Rev-erbA mod 19* and Rev-erbA confirm 7.
Screening O=C(NC1CCCCN(Cc2ccc(Cl)cc2)C1=O)c1cccs1 (stereo not drawn) returned HGIII-sPLA2 inh 10 and Rev-erbA mod 6.
`C#CCNC(=O)CSCc1nc(-c2ccc(OCC)cc2)oc1C` gave HGIII-sPLA2 inh -2 and Rev-erbA mod -8.
For Cc1cc(CN2CCOCC2)c(O)c(C2(C)CCCCC2)c1 the results were MsrA act -3, ASAP1 inh -13, ARFGAP1 inh -5, HGIII-sPLA2 inh 3, MsrA inh 0, Rev-erbA mod 18* and Rev-erbA confirm 24*.
`COc1ccc([C@H]2N[C@]3(CCCN(Cc4ccc(C)cc4)C3=O)[C@H]3C(=O)N(Cc4ccccc4)C(=O)[C@@H]23)cc1` gave MsrA act -2, ASAP1 inh 3, ARFGAP1 inh 8, HGIII-sPLA2 inh -15, MsrA inh -1 and Rev-erbA mod 2.
For COc1ccc(-c2nsc3c(N4CCN(S(=O)(=O)c5ccccc5F)CC4)ncnc23)cc1 the results were MsrA act -13, ASAP1 inh 3, ARFGAP1 inh 12, HGIII-sPLA2 inh 11, MsrA inh 0, Rev-erbA mod 32* and Rev-erbA confirm 13.
COc1ccc(-c2c(C)sc(NC(=O)c3ccnn3C)c2C#N)cc1 was read as MsrA act -4, ASAP1 inh 12, ARFGAP1 inh 6, HGIII-sPLA2 inh 5, MsrA inh 1, Rev-erbA mod 47* and Rev-erbA confirm 27*.
For Cc1ccc(-c2csc3nc[nH]c(=S)c23)cc1 the results were MsrA act -1, ASAP1 inh 10, ARFGAP1 inh -6, HGIII-sPLA2 inh 14, MsrA inh 3 and Rev-erbA mod 6.
C/C(=N\NC(=O)c1ccc(NS(=O)(=O)c2cccs2)cc1)c1ccccc1 was read as MsrA act -5, ASAP1 inh -2, ARFGAP1 inh 15, HGIII-sPLA2 inh -7, MsrA inh 1 and Rev-erbA mod 1.
`CCc1ccc(-n2c(=S)sc3c(=O)[nH]c(SCC(=O)NC4CCCCC4)nc32)cc1` gave MsrA act -7, ASAP1 inh -16, ARFGAP1 inh -1, HGIII-sPLA2 inh 7, MsrA inh 1 and Rev-erbA mod 6.
Screening CCOC(=O)C1Nc2ccc(C(F)(F)F)cc2C2c3ccccc3CC12 (stereo not drawn) returned MsrA act 0, ASAP1 inh -2, ARFGAP1 inh 12, HGIII-sPLA2 inh 0, MsrA inh 1, Rev-erbA mod 36* and Rev-erbA confirm 14.
For COC[C@@H]1CCCN1[C@@H]1CS(=O)(=O)N[C@H]1COCc1ccccc1 the results were MsrA act -5, ASAP1 inh 8, ARFGAP1 inh 1, HGIII-sPLA2 inh 0, MsrA inh 0 and Rev-erbA mod -5.
For CC(C)(C)OC(=O)[C@H](Cc1ccccc1)NC(=O)c1ncn2c1c(=O)[nH]c1ccc(Br)cc12 the results were MsrA act -5, ASAP1 inh 0, ARFGAP1 inh -1, HGIII-sPLA2 inh -1, MsrA inh 0, Rev-erbA mod 168* and Rev-erbA confirm -3.
Screening N#CC(C#N)=C1C=C2C=C(N3CCCCCC3)CCC2CC1 (stereo not drawn) returned MsrA act -6, ASAP1 inh -7, ARFGAP1 inh 2, HGIII-sPLA2 inh inactive, MsrA inh -2, Rev-erbA mod 273*, Rev-erbA confirm 167* and RORg counter >40.
